Here are results for one molecule from ChEMBL document CHEMBL5030540 (J Med Chem, 2021).

The source made the active and inactive calls.

For data set [1], the system named is Mus musculus. As to the kind of experiment: Antinociceptive activity in C57BL/6 mouse model assessed as measuring increase in tail withdrawal latency at 10 mg/kg, po at 55 degC measured at 30 mins peak time point by […] withdrawal assay. It is filed as functional. The note with it: 0.5 h. The method in brief: (§1)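 C57BL/6J mice given compound sc or po. 55 °C warm-water tail withdrawal with baseline latency taken first, then measured every 10 min, 15 s cutoff. % antinociception = 100 × (test − baseline)/(15 − baseline). sc doses 1, 3, 10 mg/kg (n = 8). po dose 10 mg/kg (n = 13). ED50 with 95% CI.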

Data set [2] concerns the target T1, Mu-type opioid receptor (Homo sapiens, UniProt P35372). Put plainly: Agonist activity at human MOR receptor expressed in HTLA cells co-expressing TEV-fused-beta-arrestin2 assessed as induction of beta-arrestin2 recruitment by Tango assay. The format is functional, cell-based. The method in brief: (§2)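 HTLA cells expressing TEV-fused β-arrestin2 transiently transfected with a human MOR Tango construct. β-arrestin2 recruitment measured. […] Mean pEC50 ± SEM and Emax% ± SEM from triplicate runs.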
In general terms: Recruitment of arrestin is a read-out of receptor activation apart from second messengers.

Data set [3] can be described thus: Toxicity in C57BL/6 mouse model assessed as conditioned place preference at 10 mg/kg, IP. It is filed as organism-based. The note with it: in vivo. The method in brief: (§3)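 Counterbalanced two-compartment place conditioning in C57BL/6J mice. […] Time on drug-paired side over a 20 min test compared with preconditioning by Welch-corrected t test.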
Data set [4] has as its system Mus musculus. Put plainly: Antinociceptive activity in sc dosed C57BL/6 MOR knock out mouse model assessed as increase in tail withdrawal latency measured at 20 mins by radiant heat withdrawal assay. The format is functional, organism-based.
The nature of data set [5]: Toxicity in C57BL/6 mouse model assessed as conditioned place aversion at 15 mg/kg, sc. The settings on record: in vivo. The format is organism-based. The gist of the method: as §3
In data set [6] the target is T1, Mu-type opioid receptor. As to the kind of experiment: Displacement of [3H]-DAMGO from mu opioid receptor (unknown origin) expressed in CHO cells at 10 uM. The format is cell-based. On the technique in general: In a radioligand displacement assay an active substance lowers the binding of a labelled ligand.
Data set [7] addresses T1, Mu-type opioid receptor. As to the kind of experiment: Partial agonist activity at human MOR expressed in HEK293T cells co-expressing Galpha-RLuc8:Gbeta:Ggamma-GFP2 assessed as Galpha-i/o activation measured after TRUPATH assay. It is filed as functional, cell-based. The settings on record: filed as partial agonist.
Data set [8] has as its target T1, Mu-type opioid receptor. As to the kind of experiment: Agonist activity at human MOR expressed in CHO-K1 cells co-expressing beta-arrestin2 assessed as beta-arrestin2 EFC recruitment measured after 90 mins by PathHunter assay relative to control. The format is functional, cell-based. The gist of the method: (§4)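 CHO-K1 cells stably expressing human μOR grown to confluency and seeded overnight at 37 °C, 5% CO2. 5× dilution series of compound in Opti-MEM added for 90 min at 37 °C. Detection reagent then added for 60 min at room temperature in the dark, and chemiluminescence read.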

Data set [9] deals with GABA-A receptor; anion channel (Rattus norvegicus) (UniProt O09028+P15431+P18506+P18508+P19969+P20236+P23574+P23576+P28471+P28473+P30191+P62813+P63079+P63138+Q91ZM7+Q9ES14). As to the kind of experiment: Partial agonist activity at GABAA receptor in rat brain slice assessed as induction of receptor-mediated inhibitory postsynaptic current at 10 uM by Whole cell electrophysiology. It is filed as tissue-based. The settings on record: filed as partial agonist. The method in brief:
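Horizontal VTA slices (200 μm) from male Sprague–Dawley rats. Whole-cell voltage clamp at −70 mV, 33 °C, KCl internal. GABAA IPSCs isolated with 10 μM DNQX and evoked by paired pulses every 10 s. Drug (10 μM) bath applied. Mean IPSC amplitude at minutes 4–7 of drug compared with the 4 min baseline.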

The test system of data set [10] is Mus musculus. Put plainly: Antinociceptive activity in C57BL/6 mouse model assessed as measuring increase in tail withdrawal latency at 10 mg/kg, sc at 55 degC measured at 20 mins peak time point by […] withdrawal assay. The format is functional. The gist of the method:
as §1

Data set [11] deals with Mu-type opioid receptor (Mus musculus) (UniProt P42866). As to the kind of experiment: Partial agonist activity at mouse MOR expressed in HEK293T cells assessed as Nb33 recruitment by BRET assay relative to control. The format is functional, cell-based. The gist of the method:
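HEK293T cells transfected with murine MOR-NanoLuc (1 μg) and Nb33-Venus (4 μg) using PEI and used 48 h later. Cells in PBS given coelenterazine H (5 μM), ligand added at 5 min, BRET read 10 min later. Three-parameter fit; ≥3 independent trials in triplicate.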

Data set [12] deals with T1, Mu-type opioid receptor. As to the kind of experiment: Agonist activity at human MOR expressed in HEK293T cells assessed as inhibition of forskolin-stimulated cAMP accumulation incubated for 30 mins by Glo-sensor cAMP assay. It is filed as functional, cell-based. The method in brief: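 HEK293T cells transiently co-transfected with human MOR and a luciferase-based cAMP biosensor. Gαi-mediated cAMP inhibition read by luminescence. EC50 given as pEC50 ± SEM, triplicate runs.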
(In general: Changes in cAMP serve as a functional read-out for many G protein-coupled receptors.)

Data set [13] deals with T1, Mu-type opioid receptor. As to the kind of experiment: Agonist activity at human MOR expressed in HEK-293T cells assessed as inhibition of forskolin-stimulated cAMP accumulation incubated for 30 mins by Glo-sensor cAMP assay relative to DAMGO. It is filed as functional, cell-based. The note with it: HEK293T, filed as partial agonist. The gist of the method: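 HEK293T cells transiently co-transfected with human MOR and a luciferase-based cAMP biosensor. Gαi-mediated cAMP inhibition read by luminescence. […] EC50 given as pEC50 ± SEM, triplicate runs.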

A short description of data set [14]: Toxicity in C57BL/6 mouse model assessed as conditioned place preference at 15 mg/kg, sc. The note with it: in vivo. It is filed as organism-based. The method in brief:
as §3

Data set [15] addresses Voltage-dependent L-type calcium channel subunit alpha-1C (Rattus norvegicus, UniProt P22002). As to the kind of experiment: Displacement of [3H]Diltiazem from Cav1.2 in rat brain at 10 uM incubated for 120 mins by radiometric scintillation counting analysis. The format is tissue-based. The settings on record: 2 h.
Data set [16] is described as follows: Toxicity in C57BL/6 mouse model assessed as hyperlocomotion at 15 times of ED50 for antinociceptive effect. The settings on record: in vivo. The gist of the method: (§5)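 Mice habituated 60 min in sealed CLAMS cages, dosed sc, and confined 5 min later. Respiration rate measured by pressure transducer and ambulation by infrared beam breaks, every 20 min. […] Expressed as % vehicle. Two-way ANOVA with Dunnett's test.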

Data set [17] can be described thus: Toxicity in C57BL/6 mouse model assessed as charcoal distance travel at 15 mg/kg, sc measured after 3 hrs by gastrointestinal transit assay (reference value: 29.5 +/- 1 cm). The format is organism-based. The note with it: in vivo.
The nature of data set [18]: Toxicity in C57BL/6 mouse model assessed as respiratory depression at 15 times of ED50 for antinociceptive effect. The note with it: in vivo. The gist of the method: as §5
Data set [19] has as its target T1, Mu-type opioid receptor. As to the kind of experiment: Agonist activity at human MOR expressed in CHO-K1 cells co-expressing beta-arrestin2 assessed as beta-arrestin2 EFC recruitment measured after 90 mins by PathHunter assay. It is filed as functional, cell-based. The method in brief:
as §4

In data set [20] the target is T1, Mu-type opioid receptor. As to the kind of experiment: Partial agonist activity at human MOR expressed in HEK293T cells co-expressing Galpha-RLuc8:Gbeta:Ggamma-GFP2 assessed as maximal Gi-1 activation measured after 15 mins by BRET assay relative to control. The format is functional, cell-based. The note with it: filed as partial agonist.
Data set [21] has as its system Mus musculus. As to the kind of experiment: Antinociceptive activity in sc dosed C57BL/6 mouse model assessed as increase in tail withdrawal latency measured at 20 mins by […] withdrawal assay. The note with it: C57BL/6, sc. The format is functional. The method in brief: as §1
Data set [22] addresses T1, Mu-type opioid receptor. Put plainly: Agonist activity at human MOR receptor expressed in HTLA cells co-expressing TEV-fused-beta-arrestin2 assessed as induction of beta-arrestin2 recruitment by Tango assay relative to DAMGO. The format is functional, cell-based. The note with it: HTLA230, filed as partial agonist. The method in brief: as §2

T1 sequence (P35372 whole entry, the tested form may be a part): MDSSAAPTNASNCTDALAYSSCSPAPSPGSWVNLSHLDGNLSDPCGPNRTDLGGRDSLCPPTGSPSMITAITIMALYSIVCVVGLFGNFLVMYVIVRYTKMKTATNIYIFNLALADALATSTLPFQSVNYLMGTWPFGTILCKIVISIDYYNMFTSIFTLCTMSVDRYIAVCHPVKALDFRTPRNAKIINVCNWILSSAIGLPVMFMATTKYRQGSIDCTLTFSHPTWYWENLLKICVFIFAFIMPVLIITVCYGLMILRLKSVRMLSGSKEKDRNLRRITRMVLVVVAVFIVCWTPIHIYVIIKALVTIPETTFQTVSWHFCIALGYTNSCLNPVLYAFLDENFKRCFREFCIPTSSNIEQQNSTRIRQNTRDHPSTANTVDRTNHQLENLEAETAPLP
Chain of Mu-type opioid receptor (Mus musculus) (P42866 whole entry): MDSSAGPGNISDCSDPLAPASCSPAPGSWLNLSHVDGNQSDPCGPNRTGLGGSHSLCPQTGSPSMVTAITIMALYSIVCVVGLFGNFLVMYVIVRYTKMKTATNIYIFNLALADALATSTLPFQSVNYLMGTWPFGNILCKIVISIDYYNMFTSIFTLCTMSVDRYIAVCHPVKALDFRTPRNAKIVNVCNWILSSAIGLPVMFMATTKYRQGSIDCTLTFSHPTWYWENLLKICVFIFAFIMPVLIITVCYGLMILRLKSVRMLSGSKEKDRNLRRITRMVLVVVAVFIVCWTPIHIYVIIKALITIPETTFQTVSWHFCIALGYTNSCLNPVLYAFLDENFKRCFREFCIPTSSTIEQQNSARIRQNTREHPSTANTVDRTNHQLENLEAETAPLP
Chain of Voltage-dependent L-type calcium channel subunit alpha-1C (P22002 whole entry): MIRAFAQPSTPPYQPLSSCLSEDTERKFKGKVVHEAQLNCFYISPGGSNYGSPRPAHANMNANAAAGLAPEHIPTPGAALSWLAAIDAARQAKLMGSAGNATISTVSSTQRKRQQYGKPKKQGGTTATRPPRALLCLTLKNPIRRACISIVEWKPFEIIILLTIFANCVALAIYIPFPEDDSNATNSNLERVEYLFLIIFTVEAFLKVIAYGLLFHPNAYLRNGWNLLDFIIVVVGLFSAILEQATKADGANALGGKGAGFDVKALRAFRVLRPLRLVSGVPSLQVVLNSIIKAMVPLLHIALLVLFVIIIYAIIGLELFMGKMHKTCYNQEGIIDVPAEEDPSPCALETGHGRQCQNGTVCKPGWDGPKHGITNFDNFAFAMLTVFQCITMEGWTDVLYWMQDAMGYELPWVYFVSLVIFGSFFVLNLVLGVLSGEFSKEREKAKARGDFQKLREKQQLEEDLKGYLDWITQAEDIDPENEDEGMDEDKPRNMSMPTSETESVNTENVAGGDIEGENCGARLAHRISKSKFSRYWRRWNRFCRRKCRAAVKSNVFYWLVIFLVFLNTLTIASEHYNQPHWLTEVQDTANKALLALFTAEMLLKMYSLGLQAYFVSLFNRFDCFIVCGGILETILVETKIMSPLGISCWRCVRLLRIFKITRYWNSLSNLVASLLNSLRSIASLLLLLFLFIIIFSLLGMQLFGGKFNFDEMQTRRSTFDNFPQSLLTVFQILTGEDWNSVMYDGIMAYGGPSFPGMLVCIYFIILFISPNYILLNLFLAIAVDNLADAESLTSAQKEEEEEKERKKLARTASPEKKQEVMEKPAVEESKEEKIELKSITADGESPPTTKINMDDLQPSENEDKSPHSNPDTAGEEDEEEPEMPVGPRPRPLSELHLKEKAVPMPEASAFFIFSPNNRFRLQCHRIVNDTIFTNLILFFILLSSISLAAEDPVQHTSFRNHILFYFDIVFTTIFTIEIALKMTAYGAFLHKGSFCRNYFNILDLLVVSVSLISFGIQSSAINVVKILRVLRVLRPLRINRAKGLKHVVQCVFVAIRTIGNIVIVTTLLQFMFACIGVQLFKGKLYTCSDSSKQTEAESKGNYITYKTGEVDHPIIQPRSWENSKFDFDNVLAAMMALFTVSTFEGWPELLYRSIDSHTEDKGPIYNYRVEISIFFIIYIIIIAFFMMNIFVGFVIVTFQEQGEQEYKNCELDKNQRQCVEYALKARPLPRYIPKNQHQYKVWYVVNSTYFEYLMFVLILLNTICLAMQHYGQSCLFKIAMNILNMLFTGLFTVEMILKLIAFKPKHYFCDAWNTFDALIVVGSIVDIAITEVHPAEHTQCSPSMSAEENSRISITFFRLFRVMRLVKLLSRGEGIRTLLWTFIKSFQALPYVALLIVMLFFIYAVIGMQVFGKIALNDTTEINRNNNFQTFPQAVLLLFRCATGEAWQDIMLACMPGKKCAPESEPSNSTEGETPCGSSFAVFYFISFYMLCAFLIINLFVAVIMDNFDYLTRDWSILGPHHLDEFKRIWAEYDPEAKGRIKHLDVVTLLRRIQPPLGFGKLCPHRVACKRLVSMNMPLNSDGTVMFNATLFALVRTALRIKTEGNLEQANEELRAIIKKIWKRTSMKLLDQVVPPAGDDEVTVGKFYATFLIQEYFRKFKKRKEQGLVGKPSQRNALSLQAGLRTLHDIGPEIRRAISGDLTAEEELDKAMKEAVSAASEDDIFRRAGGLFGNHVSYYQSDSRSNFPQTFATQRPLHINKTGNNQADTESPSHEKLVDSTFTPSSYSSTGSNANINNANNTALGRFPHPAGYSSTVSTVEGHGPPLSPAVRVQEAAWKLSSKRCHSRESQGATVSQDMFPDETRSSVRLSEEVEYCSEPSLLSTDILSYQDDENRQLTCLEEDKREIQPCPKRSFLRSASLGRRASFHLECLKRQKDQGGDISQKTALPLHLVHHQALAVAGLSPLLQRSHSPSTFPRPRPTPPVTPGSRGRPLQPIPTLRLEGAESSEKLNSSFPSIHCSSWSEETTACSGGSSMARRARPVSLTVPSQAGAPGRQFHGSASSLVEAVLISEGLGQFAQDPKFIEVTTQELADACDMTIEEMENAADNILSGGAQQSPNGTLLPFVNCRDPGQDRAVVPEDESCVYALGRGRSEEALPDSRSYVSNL

As for `CC[C@@H]1CN2CC[C@@]3(O)C(=Nc4cccc(-c5ccoc5)c43)[C@@H]2C[C@@H]1/C(=C\OC)C(=O)OC`, the MPE in [1] is reported as 87%; in [10], 100%. For the same molecule, the EC50 (as a rule, the concentration needed to bring the measured effect to its halfway point) in [2] was determined as 11000 nM; in data set [12], 7.25 nM. Further, the Activity result in data set [3] is recorded as “Toxic”; in [5], “Non-Toxic”; in [14], “Non-Toxic”; in data set [15], “Active”; in data set [16], “Non-Toxic”; in [17], 30.8 cm. In addition, the Activity result in data set [18] was “Non-Toxic”. Further, the outcome in [4], in [7] and in data set [9] was Active. Besides, in [6], the Ki (commonly a dissociation constant, usually derived from enzyme kinetics or from competition with a known ligand) was found to be 6 nM. Moreover, the Emax (as a rule, the size of the effect at its maximum, as opposed to the concentration needed) in data set [8] is less than 20%; in [11], 20%; in data set [13], 106%; in data set [19], 31%; in data set [20], 60%; in [22] it was 45%. In [21], the ED50 (commonly the dose at which the effect has come halfway, by size or by number of responders) stood at 3.05 mg/kg.
